This passage reports Deuterium retention results from ChEMBL document CHEMBL1123578, “Stereochemical studies on the cytochrome P-450 catalyzed oxidation of (S)-nicotine to the (S)-nicotine delta 1'(5')-iminium species” (J Med Chem, 1987).

Holding throughout (format): functional
What all share (details): Microsome

The species named for assay [1] is Oryctolagus cuniculus. In words: Percent Deuterium retention was measured for the corresponding alpha-cyano amine in the Dutch rabbit liver microsomes and value from experimentI V are reported. The procedure, abridged:
(§1)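 Liver microsomes from male Dutch rabbits (homogenized in 2 mL KCl/g liver), 3 mg protein/mL. The E or Z (S)-nicotine-5'-d1 (0.5 mM) was incubated in 0.2 M K phosphate pH 7.4 with 1.5 mM MgCl2, 1.0 mM NaCN and 1 mg/mL NADPH for 30 min at 37 °C.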
In general terms: Liver microsomes are a subcellular fraction often used to study metabolism.

For assay [2], the species on record is Homo sapiens. Put plainly: Percent Deuterium retention was measured for the corresponding alpha-cyano amine in the human liver microsomes and value from experiment II are reported. The procedure, abridged:
(§2)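 Human liver microsomes from three separate sources (homogenized in 4 mL KCl/g liver), 3 mg protein/mL. E or Z (S)-nicotine-5'-d1 (0.5 mM) was incubated 30 min at 37 °C in 0.2 M K phosphate pH 7.4 with 1.5 mM MgCl2, 1.0 mM NaCN and 1 mg/mL NADPH. The 5'-cyano adducts were ether-extracted and measured by GC-EIMS SIM (m/z 109-111) with isotope and contaminant corrections.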

Assay [3] is filed under the species Oryctolagus cuniculus. Put plainly: Percent Deuterium retention was measured for the corresponding alpha-cyano amine in the Dutch rabbit liver microsomes and value from experiment I are reported. In short, it runs like this: as §1
Assay [4] is filed under the species Oryctolagus cuniculus. Put plainly: Percent Deuterium retention was measured for the corresponding alpha-cyano amine in the Dutch rabbit liver microsomes and value from experiment V are reported. In short, it runs like this:
as §1

Assay [5] is filed under the species Homo sapiens. Put plainly: Percent Deuterium retention was measured for the corresponding alpha-cyano amine in the human liver microsomes and value from experiment III are reported. In short, it runs like this: as §2
Assay [6] is filed under the species Oryctolagus cuniculus. Put plainly: Percent Deuterium retention was measured for the corresponding alpha-cyano amine in the Dutch rabbit liver microsomes and value from experiment III are reported. The procedure, abridged: as §1
The species entered for assay [7] is Oryctolagus cuniculus. In words: Percent Deuterium retention was measured for the corresponding alpha-cyano amine in the Dutch rabbit liver microsomes and value from experiment II are reported. The procedure, abridged:
as §1

The species entered for assay [8] is Oryctolagus cuniculus. Put plainly: Percent Deuterium retention was measured for the corresponding alpha-cyano amine in the Dutch rabbit liver microsomes and value from experiment VI are reported. In short, it runs like this: as §1
For assay [9], the species on record is Homo sapiens. In words: Percent Deuterium retention was measured for the corresponding alpha-cyano amine in the human liver microsomes and value from experiment I are reported. The procedure, abridged: as §2
The species named for assay [10] is Homo sapiens. Put plainly: Percent Deuterium retention was measured for the corresponding alpha-cyano amine in the human liver microsomes and value from experiment III are reported. In short, it runs like this: as §2
The species entered for assay [11] is Oryctolagus cuniculus. In words: Percent Deuterium retention was measured for the corresponding alpha-cyano amine in the Dutch rabbit liver microsomes and value from experiment IV are reported. The procedure, abridged: as §1

As for `CN1[C@H](C#N)CC[C@H]1c1cccnc1`, the Deuterium retention amounted to 28% in the assay filed under Oryctolagus cuniculus [1]; 24% in the assay listed under Homo sapiens [2]; 34% in the assay listed under Oryctolagus cuniculus [3]; 27% in the assay filed under Oryctolagus cuniculus [4]; 3% in the assay listed under Homo sapiens [5]; 30% in the assay filed under Oryctolagus cuniculus [6]. The Deuterium retention in the assay filed under Oryctolagus cuniculus [7] came to 22%; in the assay listed under Oryctolagus cuniculus [8], 16%; in the assay listed under Homo sapiens [9], 3%.

Regarding `CN1[C@@H](C#N)CC[C@H]1c1cccnc1`, the Deuterium retention in the assay listed under Homo sapiens [2] came to 84%; in the assay filed under Oryctolagus cuniculus [3], 87%; in the assay filed under Oryctolagus cuniculus [4], 77%; in the assay listed under Oryctolagus cuniculus [6], 89%; in the assay listed under Homo sapiens [10], 91%; in the assay filed under Oryctolagus cuniculus [7], 81%. In addition, the Deuterium retention in the assay listed under Oryctolagus cuniculus [8] is 88%; in the assay listed under Oryctolagus cuniculus [11], 79%; in the assay filed under Homo sapiens [9], 92%.
